The source of these data is ChEMBL document CHEMBL1177862, “Novel effects of glycyrrhetinic acid on the central nervous system tumorigenic progenitor cells: induction of actin disruption and tumor cell-selective toxicity” (Eur J Med Chem, 2010).

Test [1] in a line: Antiproliferative activity against mouse r/m HM-SFME-1 cells after 24 hrs by MTT assay. Format: functional, cell-based. An outline of the steps: (§1)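 Cells were kept in DME/F-12 with insulin, transferrin and EGF on fibronectin-coated dishes at 37 C in 20% O2/5% CO2. They were seeded at 1 x 10^4 cells/well and dosed at half confluency for 24 h. Cell number was read by MTT. Runs were in triplicate, repeated at least three times, as mean SD. IC50 was derived from concentration-response data.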

Test [2] can be described thus: Antiproliferative activity against mouse SFME cells after 24 hrs by MTT assay. Format: cell-based. Summed up: as §1
Test [3] in a line: Antiproliferative activity against mouse r/m HM-SFME-1 cells at 10 uM after 24 hrs by MTT assay. Format: functional. An outline of the steps: as §1
Test [4] is described as follows: Down regulation of beta-actin protein expression in mouse r/m HM-SFME-1 cells at IC50 after 8 hrs by Western blotting. Format: functional, cell-based. Summed up: (§2)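 They were run on SDS-PAGE, blotted to nitrocellulose and probed with mouse monoclonal anti-beta-actin, then AP-conjugated anti-mouse IgG1. GAPDH was the loading control. Bands were quantified by densitometry. Values are from at least 3 experiments, Student's t-test.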

Test [5] in a line: Down regulation of beta-actin protein expression in mouse SFME cells at IC50 after 8 hrs by Western blotting. In kind it is functional, cell-based. Summed up: as §2
Test [6] can be described thus: Induction of F-actin disruption in mouse r/m HM-SFME-1 cells assessed as disappearance of F-actin extension at IC50 after 8 hrs by confocal laser scanning microscopy. In kind it is functional, cell-based. Summed up:
(§3)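 After 8 h treatment, cells were fixed in 3.7% formaldehyde/PBS and permeabilized with 0.1% Triton X-100. F-actin was labeled with rhodamine-phalloidin. Slides were mounted in anti-fade medium and imaged by confocal laser scanning or fluorescence microscopy for peripheral F-actin extensions and lamellipodia.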

Test [7] is described as follows: Induction of F-actin disruption in mouse SFME cells assessed as F-actin extension at IC50 after 8 hrs by confocal laser scanning microscopy. Format: functional, cell-based. Summed up: as §3

Where a name gives a salt, the structure may show the parent alone. A value given as a limit tells only on which side of the number the result lay.

Consider `Nc1ccn([C@@H]2O[C@H](CO)[C@@H](O)[C@@H]2O)c(=O)n1` [CYTARABINE], for which the IC50 was 33.3 µM in test [1] and 0.8 µM in test [2].

For `COc1cccc2c1C(=O)c1c(O)c3c(c(O)c1C2=O)C[C@@](O)(C(=O)CO)C[C@@H]3O[C@H]1C[C@H](N)[C@H](O)[C@H](C)O1` [DOXORUBICIN HYDROCHLORIDE], the IC50 in test [1] worked out at 64 µM; in test [2], 0.8 µM.

In turn, `CC1(C)[C@@H](O)CC[C@]2(C)[C@H]3C(=O)C=C4[C@@H]5C[C@@](C)(C(=O)O)CC[C@]5(C)CC[C@@]4(C)[C@]3(C)CC[C@@H]12` [ENOXOLONE] showed an inhibition at 10 µM in test [3] above 80%. Also, the IC50 entry in test [4] is “Active”; in test [1], 7.3 µM; in test [5], “Not Active”; in test [2] it was 18 µM; in test [6] it was “Active”; in test [7], “Not Active”.

For the compound `COc1cc([C@@H]2c3cc4c(cc3[C@@H](O[C@@H]3O[C@@H]5CO[C@@H](C)O[C@H]5[C@H](O)[C@H]3O)[C@H]3COC(=O)[C@H]23)OCO4)cc(OC)c1O` [ETOPOSIDE], the half-inhibitory concentration (IC50) in test [1] amounted to 9 µM; in test [2] it was 0.5 µM.

On to `O=c1[nH]cc(F)c(=O)[nH]1` [FLUOROURACIL], for which the IC50 turned out to be 48.5 µM in test [1] and 3.2 µM in test [2].
